Results: ChEMBL document CHEMBL3352584, “Novel DNA gyrase inhibiting spiropyrimidinetriones with a benzisoxazole scaffold: SAR and in vivo characterization” (J Med Chem, 2014)
Values after ≈ are worked out from the molar mass of the structure shown.

Tests used:
[1] = AUC in Wistar Hannover rat at 250 mg/kg, po dosed once daily for 14 days measured on day 14; type: ADME, organism-based; design: dose 250 mg/kg, route oral; settings: plasma
Procedure, shortened: (§1)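 Wistar Hannover rats, 2 males and 2 females per dose, dosed orally once daily for 14 days at 250, 500 or 750 mg/kg/day. Vehicle was 0.2 M meglumine/20% hydroxypropyl-β-cyclodextrin. Blood was sampled on day 14 and exposure measured in blood. Animals were killed after sampling without necropsy.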

[2] = Fraction unbound in mouse plasma at 10 uM after 16 hrs by LC-MS/MS analysis; type: ADME, cell-free
Procedure, shortened: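 Compound at 10 μM in human, rat or mouse plasma, equilibrium dialysis against buffer at 37 °C for 16 h. Buffer and plasma concentrations measured by LC-MS/MS, and the free fraction taken from their ratio.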

[3] = molecular target: DNA topoisomerase 2-alpha (Homo sapiens, UniProt P11388); test: Inhibition of human topoisomerase 2alpha
Chain of DNA topoisomerase 2-alpha (P11388 whole entry): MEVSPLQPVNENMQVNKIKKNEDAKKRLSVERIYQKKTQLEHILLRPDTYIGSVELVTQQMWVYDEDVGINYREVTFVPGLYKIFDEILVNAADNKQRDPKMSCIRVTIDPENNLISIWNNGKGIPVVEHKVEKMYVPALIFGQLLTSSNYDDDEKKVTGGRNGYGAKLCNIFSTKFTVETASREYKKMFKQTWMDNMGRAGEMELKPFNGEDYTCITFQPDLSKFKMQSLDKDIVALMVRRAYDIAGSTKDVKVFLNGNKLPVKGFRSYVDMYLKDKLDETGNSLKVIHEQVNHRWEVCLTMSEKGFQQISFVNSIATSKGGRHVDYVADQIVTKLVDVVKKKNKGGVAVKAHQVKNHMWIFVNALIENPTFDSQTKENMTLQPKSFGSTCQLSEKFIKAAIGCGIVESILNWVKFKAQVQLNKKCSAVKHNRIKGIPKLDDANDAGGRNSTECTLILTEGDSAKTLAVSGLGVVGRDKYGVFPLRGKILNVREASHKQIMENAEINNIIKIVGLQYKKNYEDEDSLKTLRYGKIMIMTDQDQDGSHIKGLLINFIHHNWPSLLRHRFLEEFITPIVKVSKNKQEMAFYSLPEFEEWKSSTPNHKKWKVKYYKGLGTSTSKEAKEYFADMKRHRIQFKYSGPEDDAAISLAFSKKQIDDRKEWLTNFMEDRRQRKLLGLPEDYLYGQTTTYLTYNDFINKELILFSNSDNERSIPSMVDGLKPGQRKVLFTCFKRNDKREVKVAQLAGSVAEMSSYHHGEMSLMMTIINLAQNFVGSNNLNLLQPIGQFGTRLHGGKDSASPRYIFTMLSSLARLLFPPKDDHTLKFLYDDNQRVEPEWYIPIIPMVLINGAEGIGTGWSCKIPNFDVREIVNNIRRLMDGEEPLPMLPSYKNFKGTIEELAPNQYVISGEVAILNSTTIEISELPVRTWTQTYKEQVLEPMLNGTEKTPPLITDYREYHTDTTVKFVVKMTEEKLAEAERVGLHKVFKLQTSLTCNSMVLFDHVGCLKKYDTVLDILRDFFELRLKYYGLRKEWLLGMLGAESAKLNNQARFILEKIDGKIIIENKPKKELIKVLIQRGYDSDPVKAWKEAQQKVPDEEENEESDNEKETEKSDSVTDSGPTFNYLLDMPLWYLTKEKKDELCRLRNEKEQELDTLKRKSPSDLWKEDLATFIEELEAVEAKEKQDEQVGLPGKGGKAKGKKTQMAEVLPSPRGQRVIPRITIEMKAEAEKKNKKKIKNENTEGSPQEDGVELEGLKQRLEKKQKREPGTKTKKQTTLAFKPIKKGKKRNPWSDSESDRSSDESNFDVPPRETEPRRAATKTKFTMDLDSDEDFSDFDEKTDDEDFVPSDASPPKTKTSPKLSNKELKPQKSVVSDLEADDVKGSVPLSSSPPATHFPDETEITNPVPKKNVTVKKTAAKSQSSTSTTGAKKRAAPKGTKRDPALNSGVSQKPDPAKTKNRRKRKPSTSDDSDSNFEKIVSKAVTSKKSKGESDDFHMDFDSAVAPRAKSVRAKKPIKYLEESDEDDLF

[4] = Cmax in Wistar Hannover rat at 250 mg/kg, po dosed once daily for 14 days measured on day 14; type: ADME, organism-based; design: dose 250 mg/kg, route oral; settings: in vivo; procedure, shortened: as §1
Rattus norvegicus [5] = test: fCmax in Wistar Hannover rat at 500 mg/kg, po dosed once daily for 14 days measured on day 14; type: ADME, organism-based; design: dose 500 mg/kg, route oral; settings: in vivo, 336 h
Streptococcus pyogenes = test: Antimicrobial activity against Streptococcus pyogenes by broth microdilution method; type: functional
Procedure, shortened: (§2)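 Broth microdilution following CLSI guidelines. Values under 12.5 μM are averages of three or more replicates.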

[6] = AUC in Wistar Hannover rat at 750 mg/kg, po dosed once daily for 14 days measured on day 14; type: ADME, organism-based; design: dose 750 mg/kg, route oral; settings: plasma; procedure, shortened: as §1
Rattus norvegicus [7] = test: Toxicity in Wistar Hannover rat at 1000 mg/kg, po administered as single dose; type: organism-based; design: dose 1000 mg/kg, route oral; settings: in vivo
Procedure, shortened: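 Single-dose oral phase in groups of three male Wistar Hannover rats, at doses up to 1000 mg/kg. Vehicle was 0.2 M meglumine/20% hydroxypropyl-β-cyclodextrin.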

Staphylococcus aureus [8] = test: Antimicrobial activity against methicillin-sensitive Staphylococcus aureus ARC516 infected in immunocompetant mouse administered as single ip dose starting 2 hrs after infection; type: functional, organism-based
[9] = Solubility of the compound; type: physicochemical
Escherichia coli [10] = test: Antimicrobial activity against tolC-deficient Escherichia coli by broth microdilution method; type: functional; procedure, shortened: as §2
Escherichia coli [11] = test: Antimicrobial activity against Escherichia coli by broth microdilution method; type: functional; procedure, shortened: as §2
Staphylococcus aureus [12] = test: Antimicrobial activity against methicillin-sensitive Staphylococcus aureus by broth microdilution method in presence of 50% human serum; type: functional
Procedure, shortened: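 CLSI broth microdilution against methicillin-sensitive S. aureus, run with 50% human serum added to the medium to reflect plasma protein binding. Values under 12.5 μM are averages of three or more replicates.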

Rattus norvegicus [13] = test: fAUC in Wistar Hannover rat at 500 mg/kg, po dosed once daily for 14 days measured on day 14; type: ADME, organism-based; design: dose 500 mg/kg, route oral; settings: in vivo, 336 h
Staphylococcus aureus [14] = test: Inhibition of cell wall biosynthesis in methicillin-sensitive Staphylococcus aureus by [14C]-N-acetylglucosamine incorporation assay; type: functional, organism-based
Staphylococcus aureus [15] = test: Antimicrobial activity against wild-type Staphylococcus aureus 516 by broth microdilution method; type: functional; procedure, shortened: as §2
Staphylococcus aureus [16] = test: Antimicrobial activity against methicillin-sensitive Staphylococcus aureus ARC516 infected in immunosupressed mouse administered as single ip dose starting 2 hrs after infection; type: functional, organism-based
[17] = Toxicity in po dosed Wistar Hannover rat administered administered once daily for 14 days; type: organism-based; settings: in vivo
Procedure, shortened: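 Repeat-dose oral study in Wistar Hannover rats, three males and three females per group, dosed once daily for 14 days at 0, 250, 500 or 750 mg/kg/day and necropsied on day 15. Endpoints were clinical signs, body weight, food intake, temperature, hematology, plasma chemistry, toxicokinetics, and gross and microscopic pathology.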

Cc1noc2c(F)c3c(cc12)CC1(C(=O)NC(=O)NC1=O)[C@H]1[C@H](C)O[C@H](C)CN31
AUC at 336 h [1]: 2300 µM·h | fraction unbound at 16 h, 10 µM [2]: 0.19 | IC50 [3]: 50 µM | Cmax [4]: 290 µM | fCmax (Rattus norvegicus [5]): 70 µmol/L | MIC (Streptococcus pyogenes): 6.2 µM (≈ 2.49 µg/mL) | AUC at 336 h [6]: 4600 µM·h | Activity (Rattus norvegicus [7]): Toxic | Activity (Staphylococcus aureus [8]): Dose-dependent effect | solubility [9]: > 1000 µM | MIC (Escherichia coli [10]): ≤ 0.2 µM | MIC (Escherichia coli [11]): 45 µM (≈ 18.1 µg/mL) | MIC (Staphylococcus aureus [12]): 3.1 µM | fAUC (Rattus norvegicus [13]): 700 µM·h | IC50 (Staphylococcus aureus [14]): 8 µg/mL (≈ 19.9 µM) | MIC (Staphylococcus aureus [15]): 0.5 µg/mL (≈ 1.24 µM) | Activity (Staphylococcus aureus [16]): Dose-dependent effect | NOAEL at 336 h [17]: 500 mg/kg
